Active and inactive are the calls of the source. No cut-off for these calls is given here.

The term inhibition denotes the change of the read-out against control, counted positive when it falls.

For data set [1], the system named is MCF7. Kind of data set: Cell cycle arrest in human MCF7 cells assessed as accumulation at S phase at 3 uM after 24 hrs by propidium iodide staining based flow cytometry (reference value: 34.03%). In kind it is functional. The gist of the method:
(§1)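 Cells treated 24 h with test compound, MCF-7 at various concentrations and PC-3 at various concentrations; cells harvested, stained with propidium iodide and acquired by flow cytometry for cell cycle phase distribution.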
On the technique in general: A flow cytometer gives signals particle by particle.

In data set [2] the test system is MCF7. Kind of data set: Induction of morphological changes in human MCF7 cells assessed as cell detachment at >6 uM after 24 hrs by phase contrast microscopy. It is filed as functional, cell-based. The gist of the method: (§2)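 Cells were exposed to a range of concentrations for 24 h. Cell number and morphology, including detachment from the surface, were assessed by phase-contrast microscopy at 10X magnification.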

The nature of data set [3]: Elimination rate constant in liver microsomes (unknown origin) at 5 ug/ml measured up to 60 mins by UPLC analysis. In kind it is ADME, Microsome. On the technique in general: Liver microsomes are vesicles of endoplasmic reticulum, rich in cytochrome P450 enzymes.
Data set [4] has as its system MCF7. Description: Induction of mitochondrial membrane depolarization in human MCF7 cells at 6 uM after 24 hrs by JC-1 staining based flow cytometry (reference value: 11%). It is filed as functional.
For data set [5], the system named is MCF7. Kind of data set: Increase in Bax expression in human MCF7 cells at 3 to 9 uM after 24 hrs by Western blot analysis. It is filed as functional, cell-based. Put shortly:
(§3)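 MCF-7 or PC-3 cells treated with compound for 24 h, harvested; PCNA, Bax and Bcl-2 protein expression checked by Western blotting.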
(In general: In western blotting, separated proteins are transferred to a membrane and probed.)

In data set [6] the test system is MCF7. Kind of data set: Induction of apoptosis in human MCF7 cells assessed as early apoptotic cells at 9 uM after 24 hrs by annexin V-FITC/propidium iodide staining based flow cytometry (reference value: 7.36%). In kind it is functional. Put shortly: (§4)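 Apoptosis by Annexin V-FITC/PI dual staining: MCF-7 cells treated 24 h at 3, 6 and 9 µM, then harvested, stained and acquired by flow cytometry; early apoptotic = AnnexinV+/PI−, live = AnnexinV−/PI−, necrotic = AnnexinV−/PI+.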

Data set [7] has as its system MCF7. Description: Decrease in PCNA levels in human MCF7 cells at 3 to 9 uM after 24 hrs by Western blot analysis. In kind it is functional, cell-based. Put shortly:
as §3

A short description of data set [8]: Intrinsic hepatic clearance in liver microsomes (unknown origin) assessed per mg of protein at 5 ug/ml in presence of NADPH by UPLC analysis. In kind it is ADME, Microsome. As to conditions: read-out: CLH (converted).
For data set [9], the system named is MCF7. Description: Induction of apoptosis in human MCF7 cells assessed as late apoptotic cells at 9 uM after 24 hrs by annexin V-FITC/propidium iodide staining based flow cytometry (reference value: 5.25%). In kind it is functional. Put shortly: as §4
Data set [10] relates to MCF7. Description: Cell cycle arrest in human MCF7 cells assessed as accumulation at G2/M phase at 9 uM after 24 hrs by propidium iodide staining based flow cytometry (reference value: 20.30%). In kind it is functional. Put shortly:
as §1

In data set [11] the test system is MCF7. Kind of data set: Induction of apoptosis in human MCF7 cells assessed as late apoptotic cells at 6 uM after 24 hrs by annexin V-FITC/propidium iodide staining based flow cytometry (reference value: 5.25%). It is filed as functional. The gist of the method:
as §4

Data set [12] relates to MCF7. Kind of data set: Induction of morphological changes in human MCF7 cells assessed as decrease in cell number at 1 to 6 uM after 24 hrs by phase contrast microscopy. It is filed as functional, cell-based. Put shortly:
as §2

In data set [13] the test system is MCF7. Kind of data set: Induction of mitochondrial membrane depolarization in human MCF7 cells at 9 uM after 24 hrs by JC-1 staining based flow cytometry (reference value: 11%). It is filed as functional.
The target in data set [14] is T1, Serine/threonine-protein kinase AKT (Homo sapiens) (UniProt P31751+Q9Y243+P31749). Description: Inhibition of Akt phosphorylation at […] in human MCF7 cells at 9 uM after 24 hrs by Western blot analysis. It is filed as cell-based. The gist of the method:
(§5)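 Protein expression was analysed by Western blotting of cells harvested after 24 h compound treatment.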

Data set [15] concerns MCF7. Kind of data set: Induction of apoptosis in human MCF7 cells assessed as necrotic cells at 6 uM after 24 hrs by annexin V-FITC/propidium iodide staining based flow cytometry (reference value: 4.76%). In kind it is functional. Put shortly: as §4
Data set [16] concerns MCF7. Kind of data set: Induction of apoptosis in human MCF7 cells assessed as late apoptotic cells at 3 uM after 24 hrs by annexin V-FITC/propidium iodide staining based flow cytometry (reference value: 5.25%). In kind it is functional. The gist of the method: as §4
For data set [17], the system named is MCF7. Kind of data set: Induction of morphological changes in human MCF7 cells at 1 to 6 uM after 24 hrs by phase contrast microscopy. In kind it is functional, cell-based. The gist of the method:
as §2

For data set [18], the system named is MCF7. Kind of data set: Cell cycle arrest in human MCF7 cells assessed as decrease in cells at G0/G1 phase after 24 hrs by propidium iodide staining based flow cytometry. It is filed as functional. Put shortly: as §1
For data set [19], the system named is MCF7. Description: Induction of apoptosis in human MCF7 cells assessed as decrease in live cells after 24 hrs by annexin V-FITC/propidium iodide staining based flow cytometry. It is filed as functional, cell-based. Put shortly: as §4
The nature of data set [20]: Intrinsic hepatic clearance in liver microsomes (unknown origin) assessed per mg of protein at 8 ug/ml in presence of NADPH by UPLC analysis. It is filed as ADME, Microsome. The conditions noted are these: read-out: CLH (converted).
Data set [21] deals with PC-3. Kind of data set: Cell cycle arrest in human PC3 cells assessed as accumulation at G2/M phase at 8.8 uM after 24 hrs by propidium iodide staining based flow cytometry (reference value: 2.25%). It is filed as functional. The gist of the method: as §1
Data set [22] concerns PC-3. Kind of data set: Increase in Bax expression in human PC3 cells at 4.8 to 8.8 uM after 24 hrs by Western blot analysis. It is filed as functional, cell-based. The gist of the method:
as §3

Data set [23] has as its system PC-3. Kind of data set: Induction of apoptosis in human PC3 cells assessed as late apoptotic cells at 4.8 uM after 24 hrs by annexin V-FITC/propidium iodide staining based flow cytometry (reference value: 0.80%). In kind it is functional. The gist of the method: (§6)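 MCF-7 cells exposed to 3, 6 or 9 μM and PC-3 cells to 4.8 or 8.8 μM for 24 h, then harvested and dual-stained with Annexin V-FITC/PI and read by flow cytometry. Gates: live AnnexinV⁻/PI⁻, early apoptotic AnnexinV⁺/PI⁻, necrotic AnnexinV⁻/PI⁺.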

The subject of data set [24] is PC-3. Description: Inhibition of colony formation in human PC3 cells incubated for 24 hrs measured till day 7 by crystal violet staining based assay. It is filed as functional, cell-based. The gist of the method: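 Cells were treated with a range of concentrations for 24 h. The medium was then replaced with complete medium and cells were grown for 7 days. Colonies were stained with 0.1% crystal violet.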

The subject of data set [25] is PC-3. Description: Induction of apoptosis in human PC3 cells assessed as viable cells at 8.8 uM after 24 hrs by annexin V-FITC/propidium iodide staining based flow cytometry (reference value: 92.24%). It is filed as functional. As to conditions: PC-3, 24 h, read-out: Activity. Put shortly: as §6
In data set [26] the test system is PC-3. Kind of data set: Induction of morphological changes in human PC3 cells assessed as cell detachment at >8.8 uM after 24 hrs by phase contrast microscopy. In kind it is functional, cell-based. The gist of the method:
as §2

Data set [27] in a line: Drug metabolism in liver microsomes (unknown origin) assessed as compound remaining at 8 ug/ml after 5 mins in presence of NADPH by UPLC analysis. It is filed as ADME, Microsome. The conditions noted are these: read-out: Drug metabolism. The gist of the method:
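Microsomal metabolic stability; percentage of compound remaining intact measured after 5 min incubation in presence of microsomes.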

Data set [28] addresses T1, Serine/threonine-protein kinase AKT (Homo sapiens). Description: Inhibition of Akt phosphorylation at […] in human PC3 cells at 8.8 uM after 24 hrs by Western blot analysis. It is filed as cell-based. Put shortly:
as §5

The subject of data set [29] is PC-3. Kind of data set: Cell cycle arrest in human PC3 cells assessed as accumulation at G0/G1 phase at 4.8 uM after 24 hrs by propidium iodide staining based flow cytometry (reference value: 72.73%). It is filed as functional. Put shortly:
as §1

The test system of data set [30] is PC-3. Kind of data set: Decrease in PCNA levels in human PC3 cells at 4.8 to 8.8 uM after 24 hrs by Western blot analysis. It is filed as functional, cell-based. Put shortly: as §3
The test system of data set [31] is PC-3. Kind of data set: Induction of morphological changes in human PC3 cells at 2.4 to 8.8 uM after 24 hrs by phase contrast microscopy. In kind it is functional, cell-based. Put shortly:
as §2

For data set [32], the system named is PC-3. Description: Induction of apoptosis in human PC3 cells assessed as necrotic cells at 8.8 uM after 24 hrs by annexin V-FITC/propidium iodide staining based flow cytometry (reference value: 2.52%). In kind it is functional. Put shortly: as §6

T1 sequence (P31749 whole entry, looked up): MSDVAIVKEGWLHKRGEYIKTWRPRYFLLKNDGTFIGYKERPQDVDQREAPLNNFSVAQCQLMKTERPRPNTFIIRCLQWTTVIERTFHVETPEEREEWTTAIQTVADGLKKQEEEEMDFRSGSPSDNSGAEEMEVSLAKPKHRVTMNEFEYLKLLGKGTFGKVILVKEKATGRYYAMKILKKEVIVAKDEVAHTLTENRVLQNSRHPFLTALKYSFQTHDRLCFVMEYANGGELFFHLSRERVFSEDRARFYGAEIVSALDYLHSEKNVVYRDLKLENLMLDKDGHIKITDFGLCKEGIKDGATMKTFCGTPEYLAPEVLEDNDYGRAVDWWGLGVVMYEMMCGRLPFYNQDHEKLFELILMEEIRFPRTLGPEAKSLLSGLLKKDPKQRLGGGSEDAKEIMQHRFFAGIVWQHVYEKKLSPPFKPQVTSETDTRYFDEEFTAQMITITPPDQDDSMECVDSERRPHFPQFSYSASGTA
T1 sequence (P31751 whole entry, looked up): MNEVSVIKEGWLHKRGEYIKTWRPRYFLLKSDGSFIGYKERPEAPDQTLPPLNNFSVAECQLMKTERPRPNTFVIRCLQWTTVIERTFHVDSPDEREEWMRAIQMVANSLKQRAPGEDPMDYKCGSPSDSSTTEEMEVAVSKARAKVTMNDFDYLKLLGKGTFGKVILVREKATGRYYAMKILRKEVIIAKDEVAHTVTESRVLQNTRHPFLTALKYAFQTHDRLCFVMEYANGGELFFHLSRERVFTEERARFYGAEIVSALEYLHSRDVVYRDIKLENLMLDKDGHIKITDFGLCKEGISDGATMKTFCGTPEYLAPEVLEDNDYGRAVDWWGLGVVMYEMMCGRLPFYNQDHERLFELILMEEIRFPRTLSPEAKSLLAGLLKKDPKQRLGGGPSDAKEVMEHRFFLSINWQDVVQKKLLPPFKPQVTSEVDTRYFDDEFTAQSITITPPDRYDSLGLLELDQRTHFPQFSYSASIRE
T1 sequence (Q9Y243 whole entry, looked up): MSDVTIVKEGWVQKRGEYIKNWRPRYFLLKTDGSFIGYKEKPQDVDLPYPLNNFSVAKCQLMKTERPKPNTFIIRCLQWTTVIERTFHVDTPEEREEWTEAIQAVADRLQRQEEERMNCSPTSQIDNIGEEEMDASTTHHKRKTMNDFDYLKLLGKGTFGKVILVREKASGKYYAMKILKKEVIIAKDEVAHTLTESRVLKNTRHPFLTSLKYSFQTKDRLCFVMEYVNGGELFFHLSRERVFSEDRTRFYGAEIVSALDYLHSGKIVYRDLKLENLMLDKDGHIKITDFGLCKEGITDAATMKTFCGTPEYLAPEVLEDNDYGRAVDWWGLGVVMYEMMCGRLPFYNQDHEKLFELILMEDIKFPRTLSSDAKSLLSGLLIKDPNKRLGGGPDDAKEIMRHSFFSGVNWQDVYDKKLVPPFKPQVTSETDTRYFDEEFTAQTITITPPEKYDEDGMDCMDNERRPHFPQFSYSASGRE

As to `O=C1/C(=C/c2ccccc2F)CN(Cc2cn(Cc3ccc(F)cc3)nn2)C/C1=C\c1ccccc1F`, the Activity in the data set on MCF7 [1] is given as 36.03%; with MCF7 [4], 85.6%; in the data set with MCF7 [6] it was 30.88%; with MCF7 [9], 19.59%; in the data set on MCF7 [10] it was 35.11%; in the data set with MCF7 [11], 15.2%. Also, the Activity in the data set with MCF7 [13] is 89.87%; with MCF7 [15], 4.28%; in the data set with MCF7 [16] it was 16.3%; in the data set on MCF7 [18], “Dose-dependent effect”; in the data set with MCF7 [19], “Dose-dependent effect”. The result in the data set with MCF7 [2], in the data set with MCF7 [5], with MCF7 [7], in the data set on MCF7 [12] and with MCF7 [17] was Active. The compound also gave a k el at 1 h, 5 ug/ml in data set [3] of 0.00147 s⁻¹. Besides, the CLint scaled at 5 ug/ml in data set [8] was 317 L/h/kg. This compound had an inhibition in data set [14] of 100%.

`Cc1ccc(/C=C2\CN(Cc3cn(Cc4ccccc4F)nn3)C/C(=C\c3ccc(C)cc3)C2=O)cc1`: the CLint scaled at 8 ug/ml in data set [20] is 158 L/h/kg. Also, the Activity in the data set with PC-3 [21] was determined as 8.9%; in the data set on PC-3 [23], 0.81%; with PC-3 [29] it was 70.62%; in the data set with PC-3 [32], 0.75%. The result in the data set on PC-3 [22], with PC-3 [26], in the data set with PC-3 [30] and in the data set on PC-3 [31] was Active. In addition, the inhibition result with PC-3 [24] is “Dose-dependent effect”; in data set [28], 100%. The viability at 8.8 µM with PC-3 [25] stood at 80.8%. Further, the remaining at 5 min, 8 ug/ml in [27] was 66%.

The values are drawn from ChEMBL document CHEMBL4477254, “Synthesis and biological evaluation of some novel triazole hybrids of curcumin mimics and their selective anticancer activity against breast and prostate cancer cell lines” (Bioorg Med Chem Lett, 2016).
